Consider eight compounds from ChEMBL document CHEMBL1136869, “2-Cyclohexylcarbonylbenzimidazoles as potent, orally available and brain-penetrable opioid receptor-like 1 (ORL1) antagonists” (Bioorg Med Chem Lett, 2009).

Calls of active or inactive are those of the source. The calls are words filed in the database; no cut-off is given here. Some results are limits rather than exact numbers.

Data set [1] addresses T1, Nociceptin receptor (Homo sapiens, UniProt P41146). The data set can be described thus: Displacement of [125I]Tyr14-NC/OFQ from ORL1 receptor.
The target of data set [2] is T1, Nociceptin receptor. Description: Antagonist activity against ORL1 receptor by [S35]GTPgammaS binding. In kind it is functional.
In data set [3] the target is Voltage-gated inwardly rectifying potassium channel KCNH2 (Homo sapiens, UniProt Q12809). Description: Displacement of [35S]MK499 from human ERG expressed in HEK293 cells.
Sequence of Voltage-gated inwardly rectifying potassium channel KCNH2 (Q12809 whole entry): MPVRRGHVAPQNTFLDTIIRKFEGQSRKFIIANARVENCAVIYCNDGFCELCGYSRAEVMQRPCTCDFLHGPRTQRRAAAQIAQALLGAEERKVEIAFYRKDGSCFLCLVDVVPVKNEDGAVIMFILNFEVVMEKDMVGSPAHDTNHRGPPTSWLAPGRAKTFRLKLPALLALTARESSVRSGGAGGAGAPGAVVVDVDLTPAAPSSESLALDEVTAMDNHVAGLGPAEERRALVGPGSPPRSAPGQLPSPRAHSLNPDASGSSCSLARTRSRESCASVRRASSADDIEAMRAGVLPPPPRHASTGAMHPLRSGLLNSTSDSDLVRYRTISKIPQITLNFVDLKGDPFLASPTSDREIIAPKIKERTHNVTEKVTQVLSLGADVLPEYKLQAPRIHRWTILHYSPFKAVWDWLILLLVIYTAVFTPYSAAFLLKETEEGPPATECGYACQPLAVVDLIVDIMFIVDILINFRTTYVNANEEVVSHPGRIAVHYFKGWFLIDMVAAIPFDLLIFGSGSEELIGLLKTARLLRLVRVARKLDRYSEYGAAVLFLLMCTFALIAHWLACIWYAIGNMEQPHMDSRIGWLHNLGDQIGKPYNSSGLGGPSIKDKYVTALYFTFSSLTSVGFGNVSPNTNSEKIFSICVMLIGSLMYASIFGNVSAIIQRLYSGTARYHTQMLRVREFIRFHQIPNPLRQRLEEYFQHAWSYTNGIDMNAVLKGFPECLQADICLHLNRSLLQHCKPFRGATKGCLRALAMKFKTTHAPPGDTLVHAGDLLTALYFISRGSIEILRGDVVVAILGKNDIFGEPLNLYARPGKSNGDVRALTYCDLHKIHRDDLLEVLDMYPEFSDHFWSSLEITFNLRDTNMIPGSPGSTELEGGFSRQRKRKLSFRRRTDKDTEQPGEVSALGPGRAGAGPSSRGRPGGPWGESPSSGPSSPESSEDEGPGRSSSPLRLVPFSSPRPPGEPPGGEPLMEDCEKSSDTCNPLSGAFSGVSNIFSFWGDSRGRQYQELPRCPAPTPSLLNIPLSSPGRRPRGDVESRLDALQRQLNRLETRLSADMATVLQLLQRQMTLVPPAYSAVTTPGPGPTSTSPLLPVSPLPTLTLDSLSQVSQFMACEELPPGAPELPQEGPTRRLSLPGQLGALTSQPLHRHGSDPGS
The nature of data set [4]: Distribution coefficient, log D at pH 7.4 by shake flask method. The format is physicochemical. Conditions: octanol/water.
The nature of data set [5]: Metabolic stability in human liver microsomes assessed as parent compound remaining at 1 uM after 30 mins. In kind it is ADME, Microsome. To be noted: read-out: Stability.
Data set [6] in a line: Ratio of drug level in brain to plasma of mouse at 3 mg/kg, sc after 30 mins. The format is ADME, organism-based. Also on record: dose 3 mg/kg, route subcutaneous. The gist of the method:
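Mice dosed subcutaneously at 3 mg/kg; brain and plasma sampled 30 min after dosing. Brain level measured as nmol/g tissue alongside plasma concentration; value is the brain-to-plasma (b/p) ratio of these two levels.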

In data set [7] the target is Mu-type opioid receptor (Homo sapiens, UniProt P35372). Description: Displacement of [3H]diprenorphin from human mu opioid receptor expressed in CHO cells. The format is cell-based. The gist of the method: (§1)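 Radioligand displacement in CHO cells stably expressing cloned human opioid receptors: [3H]diprenorphin for mu and [3H]U69593 for kappa. IC50 values were reported.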
Sequence of Mu-type opioid receptor (P35372 whole entry): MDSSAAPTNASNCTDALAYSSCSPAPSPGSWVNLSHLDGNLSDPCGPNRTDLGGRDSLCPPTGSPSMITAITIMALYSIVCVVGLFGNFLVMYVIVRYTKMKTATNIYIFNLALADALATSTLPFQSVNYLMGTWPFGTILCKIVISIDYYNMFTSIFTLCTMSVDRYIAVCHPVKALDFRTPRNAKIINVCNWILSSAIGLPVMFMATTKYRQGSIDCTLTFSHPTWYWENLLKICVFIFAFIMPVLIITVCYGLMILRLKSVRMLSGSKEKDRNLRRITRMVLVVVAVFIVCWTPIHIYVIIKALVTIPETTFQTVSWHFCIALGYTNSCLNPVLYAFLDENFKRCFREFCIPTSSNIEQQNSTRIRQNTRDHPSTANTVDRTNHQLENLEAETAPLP

Data set [8] concerns the target Kappa-type opioid receptor (Homo sapiens, UniProt P41145). The data set can be described thus: Displacement of [3H]U69593 from human kappa opioid receptor expressed in CHO cells. In kind it is cell-based. In outline: as §1
A short description of data set [9]: Oral bioavailability in rat at 3 mg/kg. The format is ADME, organism-based. Conditions: in vivo.
Data set [10] is described as follows: Half life in rat at 3 mg/kg, po and 1 mg/kg, iv. The format is ADME, organism-based. To be noted: in vivo.
Data set [11] in a line: Clearance in rat at 3 mg/kg, po and 1 mg/kg, iv. In kind it is ADME, organism-based. To be noted: in vivo.
Data set [12] in a line: Oral bioavailability in dog at 3 mg/kg. The format is ADME, organism-based, Canis lupus familiaris. Conditions: in vivo.
The nature of data set [13]: Half life in dog at 3 mg/kg, po and 1 mg/kg, iv. The format is ADME, organism-based, Canis lupus familiaris. To be noted: in vivo.
A short description of data set [14]: Clearance in dog at 3 mg/kg, po and 1 mg/kg, iv. The format is ADME, organism-based, Canis lupus familiaris. To be noted: in vivo.
Data set [15] in a line: Oral bioavailability in monkey at 3 mg/kg. In kind it is ADME, organism-based, Macaca mulatta. Conditions: rhesus monkey, in vivo.
Data set [16] in a line: Half life in monkey at 3 mg/kg, po and 1 mg/kg, iv. Conditions: rhesus monkey, in vivo. In kind it is ADME, organism-based, Macaca mulatta.
Data set [17] can be described thus: Clearance in monkey at 3 mg/kg, po and 1 mg/kg, iv. The format is ADME, organism-based, Macaca mulatta. Conditions: rhesus monkey, in vivo.
Data set [18] can be described thus: Plasma concentration in mouse at 3 mg/kg, sc after 30 mins. The format is ADME, organism-based. Also on record: dose 3 mg/kg, route subcutaneous.
For data set [19], the system named is Brain. Description: Drug level in mouse brain at 3 mg/kg, sc after 30 mins. In kind it is ADME, organism-based. Also on record: dose 3 mg/kg, route subcutaneous. Conditions: in vivo, 0.5 h.
Data set [20] in a line: Inhibition of adrenergic alpha1 receptor at 10 uM.
The target of data set [21] is T2, Alpha-1D adrenergic receptor (Homo sapiens) (UniProt P25100).
T2 sequence (whole entry): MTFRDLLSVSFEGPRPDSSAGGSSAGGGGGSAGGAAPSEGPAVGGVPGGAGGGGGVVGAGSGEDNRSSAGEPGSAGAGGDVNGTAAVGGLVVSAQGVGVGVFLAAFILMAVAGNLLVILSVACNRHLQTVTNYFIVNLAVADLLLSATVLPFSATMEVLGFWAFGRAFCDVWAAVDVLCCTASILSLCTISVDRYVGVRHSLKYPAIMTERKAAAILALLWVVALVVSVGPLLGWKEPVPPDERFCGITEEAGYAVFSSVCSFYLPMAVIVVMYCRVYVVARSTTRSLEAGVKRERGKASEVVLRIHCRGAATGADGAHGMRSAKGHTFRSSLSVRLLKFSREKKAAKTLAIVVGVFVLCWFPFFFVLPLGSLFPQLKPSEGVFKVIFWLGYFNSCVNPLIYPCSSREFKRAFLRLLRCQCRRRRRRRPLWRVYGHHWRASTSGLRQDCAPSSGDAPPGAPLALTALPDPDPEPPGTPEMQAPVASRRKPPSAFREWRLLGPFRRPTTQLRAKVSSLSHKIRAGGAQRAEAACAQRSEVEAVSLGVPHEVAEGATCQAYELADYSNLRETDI
Description: Inhibition of adrenergic Alpha-1D receptor at 10 uM.

The target of data set [22] is Cannabinoid receptor 2 (Homo sapiens) (UniProt P34972). Description: Inhibition of CB2 receptor at 10 uM.
Sequence of Cannabinoid receptor 2 (Homo sapiens) (P34972 whole entry): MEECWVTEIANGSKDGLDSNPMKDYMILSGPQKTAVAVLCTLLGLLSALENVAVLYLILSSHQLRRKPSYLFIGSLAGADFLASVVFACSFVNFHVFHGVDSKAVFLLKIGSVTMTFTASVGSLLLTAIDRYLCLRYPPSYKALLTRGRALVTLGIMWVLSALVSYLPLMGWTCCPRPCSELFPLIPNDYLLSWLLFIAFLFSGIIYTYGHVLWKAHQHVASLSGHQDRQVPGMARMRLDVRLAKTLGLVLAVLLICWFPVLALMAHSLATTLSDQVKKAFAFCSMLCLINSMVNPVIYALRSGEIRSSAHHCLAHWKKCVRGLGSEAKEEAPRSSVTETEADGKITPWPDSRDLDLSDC
In data set [23] the target is Histamine H3 receptor (Homo sapiens) (UniProt Q9Y5N1). Description: Inhibition of histamine H3 receptor at 10 uM.
Sequence of Histamine H3 receptor (Homo sapiens) (Q9Y5N1 whole entry): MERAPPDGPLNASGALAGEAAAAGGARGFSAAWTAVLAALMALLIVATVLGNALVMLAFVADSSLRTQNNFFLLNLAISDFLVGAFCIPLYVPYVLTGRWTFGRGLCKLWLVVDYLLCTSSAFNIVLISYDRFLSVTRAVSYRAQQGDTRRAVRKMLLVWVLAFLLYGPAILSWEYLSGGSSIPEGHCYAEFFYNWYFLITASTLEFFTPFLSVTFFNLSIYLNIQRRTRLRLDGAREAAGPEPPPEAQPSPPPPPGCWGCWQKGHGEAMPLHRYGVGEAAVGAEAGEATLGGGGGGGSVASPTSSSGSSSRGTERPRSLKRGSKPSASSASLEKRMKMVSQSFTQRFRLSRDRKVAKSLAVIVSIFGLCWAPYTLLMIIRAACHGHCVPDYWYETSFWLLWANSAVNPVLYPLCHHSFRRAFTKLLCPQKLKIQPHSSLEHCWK
Data set [24] has as its target T3, High affinity choline transporter 1 (Homo sapiens) (UniProt Q9GZV3).
T3 sequence (whole entry): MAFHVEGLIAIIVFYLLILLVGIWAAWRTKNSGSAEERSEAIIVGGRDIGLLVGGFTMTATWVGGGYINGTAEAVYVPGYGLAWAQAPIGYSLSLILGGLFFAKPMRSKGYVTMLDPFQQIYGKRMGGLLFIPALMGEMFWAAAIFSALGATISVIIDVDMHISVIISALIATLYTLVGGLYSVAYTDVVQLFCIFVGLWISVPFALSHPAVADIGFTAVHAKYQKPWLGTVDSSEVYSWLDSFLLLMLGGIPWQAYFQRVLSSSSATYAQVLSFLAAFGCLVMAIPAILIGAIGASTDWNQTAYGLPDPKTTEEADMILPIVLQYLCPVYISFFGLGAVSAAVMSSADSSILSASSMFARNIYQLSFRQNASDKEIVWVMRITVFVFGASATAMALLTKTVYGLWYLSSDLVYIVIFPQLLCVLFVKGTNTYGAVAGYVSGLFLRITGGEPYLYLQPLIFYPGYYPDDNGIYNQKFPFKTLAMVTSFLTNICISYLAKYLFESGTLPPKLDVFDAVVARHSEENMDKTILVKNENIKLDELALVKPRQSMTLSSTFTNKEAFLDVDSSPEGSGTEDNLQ
The data set can be described thus: Inhibition of choline transporter at 10 uM.

A short description of data set [25]: Cmax in dog at 10 mg/kg, iv. Conditions: in vivo. In kind it is ADME, organism-based, Canis lupus familiaris. Also on record: dose 10 mg/kg, route intravenous.
Data set [26] has as its system Canis familiaris. The data set can be described thus: Toxic effect in anesthetized dog assessed as incidence of cardiovascular events at 10 mg/kg, iv. The format is toxicity, organism-based, Canis lupus familiaris. Also on record: dose 10 mg/kg, route intravenous. Conditions: in vivo.
Data set [27] concerns Rattus norvegicus. Description: Antihyperalgesic activity in rat assessed as inhibition of carrageenan-induced hyperalgesia at 30 mg/kg, sc after 1 hr. Also on record: dose 30 mg/kg. In kind it is functional, organism-based. The gist of the method:
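Rats received carrageenin (0.15 ml, 3%) by intraplantar injection 3 h before testing. Compound was given sc, and testing followed 1 h later. Responses to a noxious mechanical stimulus were scored, with significance set at P < 0.05.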

Data set [28] concerns the target Delta-type opioid receptor (Homo sapiens, UniProt P41143). Description: Displacement of [3H]naltrindole from human delta opioid receptor expressed in CHO cells.
The nature of data set [29]: Drug level in mouse plasma at 30 mg/kg, po after 1 hr. In kind it is ADME, organism-based. More on the design: dose 30 mg/kg, route oral.
Data set [30] has as its system Brain. The data set can be described thus: Drug level in mouse brain at 30 mg/kg, po after 1 hr. The format is ADME, organism-based. To be noted: in vivo. More on the design: dose 30 mg/kg, route oral.
Data set [31] is described as follows: Ratio of drug level in mouse brain to plasma at 30 mg/kg, po after 1 hr. The format is ADME, organism-based. Also on record: dose 30 mg/kg, route oral.

T1 sequence (P41146 whole entry): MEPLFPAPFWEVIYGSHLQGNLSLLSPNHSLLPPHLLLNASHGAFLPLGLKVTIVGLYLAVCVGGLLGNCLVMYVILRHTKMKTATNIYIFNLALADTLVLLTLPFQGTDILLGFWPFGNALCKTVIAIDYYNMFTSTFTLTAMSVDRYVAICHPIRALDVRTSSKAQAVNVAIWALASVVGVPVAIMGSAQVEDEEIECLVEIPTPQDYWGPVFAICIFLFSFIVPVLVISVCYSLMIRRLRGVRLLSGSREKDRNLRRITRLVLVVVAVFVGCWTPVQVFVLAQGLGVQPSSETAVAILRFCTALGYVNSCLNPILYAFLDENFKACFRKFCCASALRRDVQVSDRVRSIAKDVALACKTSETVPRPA
Sequence of Delta-type opioid receptor (P41143 whole entry): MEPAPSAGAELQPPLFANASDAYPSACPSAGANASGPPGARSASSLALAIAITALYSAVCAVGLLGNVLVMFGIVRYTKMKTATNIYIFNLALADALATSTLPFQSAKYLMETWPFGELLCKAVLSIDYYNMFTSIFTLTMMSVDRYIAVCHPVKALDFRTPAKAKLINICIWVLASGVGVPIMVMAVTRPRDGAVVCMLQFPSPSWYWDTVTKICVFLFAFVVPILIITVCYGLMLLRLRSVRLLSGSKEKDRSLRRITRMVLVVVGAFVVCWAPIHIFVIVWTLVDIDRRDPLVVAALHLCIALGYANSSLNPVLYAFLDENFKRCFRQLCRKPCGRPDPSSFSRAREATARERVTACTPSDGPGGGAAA
Sequence of Kappa-type opioid receptor (P41145 whole entry): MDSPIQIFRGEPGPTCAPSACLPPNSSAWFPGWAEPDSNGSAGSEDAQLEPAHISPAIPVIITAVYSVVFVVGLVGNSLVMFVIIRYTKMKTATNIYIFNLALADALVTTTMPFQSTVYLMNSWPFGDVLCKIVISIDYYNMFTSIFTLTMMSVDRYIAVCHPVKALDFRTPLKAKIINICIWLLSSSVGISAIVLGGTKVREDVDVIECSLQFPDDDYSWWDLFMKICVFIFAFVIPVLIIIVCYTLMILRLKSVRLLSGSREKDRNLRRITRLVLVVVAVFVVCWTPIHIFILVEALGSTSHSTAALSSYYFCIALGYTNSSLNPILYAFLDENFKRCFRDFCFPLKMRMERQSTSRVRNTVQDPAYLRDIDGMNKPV

For `CCN1CCN(c2cc3[nH]c(C(=O)[C@]4(C)CC[C@@H](NC(=O)OC)CC4)nc3cc2Cl)CC1`, the 50% inhibitory concentration (IC50) in [1] worked out at 5.7 nM; in data set [2], 7.5 nM; in data set [3] it was 4900 nM. The compound also displayed a logD in [4] of 3.7. In addition, in [5], the remaining at 0.5 h, 1 µM stood at 74%.

For `CCN1CCN(c2cc3[nH]c(C(=O)[C@]4(C)CC[C@@](C)(O)CC4)nc3cc2Cl)CC1`, in data set [6], the Kp at 0.5 h came out at 2.02. For the same compound, the IC50 is 1.3 nM in [2]; 20000 nM in data set [3]; greater than 10000 nM in [7]; 1400 nM in data set [8]; greater than 10000 nM in [28]. Further, in [4], the logD was found to be 3.1. For the same compound, in [5], the remaining at 0.5 h, 1 µM is 82%. The bioavailability in [9] was 15%; in data set [12] it was 38%; in data set [15], 8%. Also, the half-life was 0.62 h in data set [10], 3.5 h in data set [13] and 4 h in data set [16]. Moreover, the values for the clearance in data set [11], in data set [14] and in data set [17] were 77 mL/min/kg, 34 mL/min/kg and 22 mL/min/kg, respectively. This compound also had a concentration at 0.5 h in data set [18] of 1.08 µM. Besides, the Drug uptake in data set [19] is on record as 2.21 nmol/g. Moreover, the inhibition in [20] came out at 72%; in data set [21], 74%; in data set [22], 73%; in data set [23], 50%; in [24] it was 62%. This compound also displayed a Cmax in data set [25] of 10.7 µM. For the same compound, the Activity entry in [26] is recorded as “Non-toxic”. The result in data set [27] was Active.

`CCN1CCN(c2cc3[nH]c(S[C@]4(C)CC[C@@H](N(C)C(C)=O)CC4)nc3cc2Cl)CC1` gave a concentration at 1 h in data set [29] of 4.56 µM. In addition, in data set [30], the Drug uptake is 0.38 nmol/g. In addition, in data set [31], the Kp at 1 h was found to be 0.09.

Regarding `CCN1CCN(c2cc3[nH]c(C(=O)C4(C)CCC(=O)CC4)nc3cc2Cl)CC1`, the concentration for half-maximal inhibition (IC50) is 9.9 nM in data set [1], 38 nM in data set [2] and 8500 nM in [3]. Moreover, in data set [4], the logD turned out to be 3.

As to `CCN1CCN(c2cc3[nH]c(C(=O)[C@]4(C)CC[C@@H](NC(=O)OC)CC4)nc3cc2C)CC1`, the IC50 in data set [1] was 2 nM; in data set [2], 5.3 nM; in [3], 3000 nM. In data set [4], this compound showed a logD of 3.1. Moreover, the remaining at 0.5 h, 1 µM in data set [5] worked out at 71%.

In data set [29], `CCN1CCN(c2cc3[nH]c(S[C@]4(C)CC[C@@H](NC(=O)OC)CC4)nc3cc2Cl)CC1` yielded a concentration at 1 h of 22.2 µM. Besides, in [30], the Drug uptake turned out to be 1.11 nmol/g. Moreover, the Kp at 1 h in data set [31] is 0.05.

With `CCN1CCN(c2cc3[nH]c(C(=O)[C@]4(CC)CC[C@@](C)(O)CC4)nc3cc2Cl)CC1`, the IC50 was determined as 0.8 nM in [1] and 2.4 nM in data set [2]. Besides, the logD in [4] amounted to 3.6. Moreover, the remaining at 0.5 h, 1 µM in data set [5] stood at 57%.

As to `CCN1CCN(c2cc3[nH]c(C(=O)[C@]4(C)CC[C@](C)(O)CC4)nc3cc2Cl)CC1`, the IC50 in data set [1] was 27 nM; in data set [3], 3100 nM.
